Test system: MS2 coat protein
Test: apparent Kd, MS2 coat protein; higher = weaker binding; RNA-MaP array; FMN 200 µM where present
Summary of the method: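 Apparent Kd: the median of filtered binding-curve fits from single clusters. Designs were transcribed on Illumina sequencing-chip clusters by stalled E. coli RNA polymerase and titrated with SNAP-549-labelled MS2 coat protein from 0.7 or 1.5 nM, doubling to 3 µM, in 100 mM Tris-HCl pH 7.5, 80 mM KCl, 4 mM MgCl2, BSA, DTT, yeast tRNA and Tween-20. Each series ran without and then with constant ligand, and green signal was normalised to red-channel RNA signal and control-cluster median Fmax.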

[1] = designed as: OFF switch for flavin mononucleotide, no ligand
[2] = ligand present: flavin mononucleotide, designed as: OFF switch for flavin mononucleotide
[3] = designed as: ON switch for flavin mononucleotide, no ligand
[4] = ligand present: flavin mononucleotide, designed as: ON switch for flavin mononucleotide

| Sequence | apparent Kd [1] [nM] | apparent Kd [2] [nM] | apparent Kd [3] [nM] | apparent Kd [4] [nM] |
| --- | --- | --- | --- | --- |
| AGACUCUCUGGAGGAUAUCAUAGUCGUUGACUAUGAGAAGGUUAGCUAUCUUACAUGAGGAUCACCCAUGUGAUCUCUCUCGAG | 18.1 | 14.6 | – | – |
| AGACUGAAGCAAGGAUAUUGUAAGGUUAUCGUACAAGAAGGUGCUGUUUAUGUCUCUUAACAUGAGGAUCACCCAUGUUUUGAA | – | – | 18.4 | 18.1 |
| AGACUGCGUAGAAUUAGCAGCCGGCAGGAUAUGACAUGAGGAUCACCCAUGUGAACUCCAUUGGGUCAGAAGGGCCACGACACA | 21.8 | 147 | – | – |
| AGAGACCUCACAGGAUAUGCUGGACUUUGUCCAGCAGAAGGGUGAAAACAUGAGGAUCACCCAUGUAUGGUCUCCAAAUUUAAG | – | – | 182 | 13.5 |
| AGAGAUACGCUCGUCGGAAAGCGACAUGAGGAUCACCCAUGUAGAAGGCGAUGCGCAACUCGCAUUGAGGAUAUAUAGUGCAGC | 6.51 | 6.65 | – | – |
| AGAGCCUCGUGAGGAUAUACAUGAGGAUCACCCAUGUAAAUGAAAGAUACGUCGAAACGACGAAUGUAGAAGGCACGAGGCUCA | 17.8 | 65.9 | – | – |
| AGAUAACACCAGAAGGACAUGAGGAUCACCCAUGUAGGAUAUGGGCAUCACUCGAGAAAGAAAAGACCAUAUGGACACAUGGUC | – | – | 160 | 13.2 |
| AGAUAACAUGAGGAUCACCCAUGUGAGGAUAUUUACUCAAGAGCUUCGGCUCUCAGGUGAAGAAGGCACAAUGA | 55.9 | 83.4 | – | – |
| AGAUAAUAGCAGAAGGGCCAUGGACAUGAGGAUCACCCAUGUAACGGUGGACUCAUUUGUGAAGGGCAGGAUAUGCAAUAAAGA | 160 | 13.4 | – | – |
| AGAUACUACGAGAAGGACAUGAGGAUCACCCAUGUAACCUGUAUCAGGAAUGUAGGAUAUCGUAGUAUCAGGAUCGUGAGAUCA | 6.79 | 7.82 | – | – |
| AGAUGACAAUGUCAUCUUCGACGGACAUGAGGAUCACCCAUGUAGGAUAUGCUACUCAAAGAGUAGCAGAAGGACAUGUGUCUU | 22.2 | 74.8 | – | – |
| AGAUGGUAGAGAGGAUAUCAUGUGCUGACAUGAGGAUCACCCAUGUAGGGACGUCAGUCCAAUUAUGAGAAGGCUCUACCAUCU | – | – | 49.4 | 40.2 |
| AGAUGGUAGAGAGGAUAUCAUGUGCUGACAUGAGGAUCACCCAUGUAGGGACGUCGGUCCAAUUAUGAGAAGGCUCUACCAUCU | – | – | 85.6 | 55.9 |
| AGAUUAUGAGGAUAUCGAGUUUAGUACAUGAGGAUCACCCAUGUUAUCCAGGUCUCGUUUCGAGAAGGCAUGAUUC | 33.5 | 30.9 | – | – |
| AGAUUUGUACAUGAGGAUCACCCAUGUUAAUAGGUGGUUGUCAGAAGGCAUUGAUAGAGUUUUAAUGAGGAUAUGAAUUUACAG | – | – | 1000 | 553 |
| AGCACGAAGAUUAUUAUGAAUAAACAUGAGGAUCACCCAUGUAAGGAUAUCGACUCGAAUAGAGUCGAGAAGGUACAUACGUGC | 11 | 51.8 | – | – |
| AGCAUGCUAGGAUAUACGGGACAUUAGGGUUCGUCGUAUGGACAUGAGGAUCACCCAUGUAGAAGGAGCGUGCA | 20.7 | 44.2 | – | – |
| AGCAUGUAAGGAUAUGCAAGUGGUACGGAUAGUACCAGAAAGCAGAAGGUACAUGAGGAUCACCCAUGUGCUCC | 28.2 | 55.2 | – | – |
| AGCCAACAUGAGGAUCACCCAUGUGUACGUUAUGUAGGAUAUCUGAUGCGCGCGUGCGCAAGAGAAGGACGAGACG | – | – | 33.4 | 21.2 |
| AGCCGGGCCCAGAAGGUGCCAGCGAGAGCUGCACAUGAGGAUCACCCAUGUUGUCGGUGACGACGCAAGGAUAUGGGCCCGGCU | – | – | 22.7 | 7.17 |
| AGCCUACAUGAGGAUCACCCAUGUCAGGAUAUCUCGCGACGUGUCGGGAACACGUUGCAGAGAAGGGACUCGGG | 56.4 | 69.4 | – | – |
| AGCGAGAUAGGCAAGGAUAUGCUGGGUUUCACAUGAGGAUCACCCAUGUCAUAGGUAAUGUCCGAGCAGAAGGUGCAUUCUCUUU | – | – | 171 | 21.7 |
| AGCGAGAUAGGCAAGGAUAUGCUGGGUUUCACAUGAGGAUCACCCAUGUCAUUGGUUAUGUCCGAGCAGAAGGUGCAUUCUCUUU | – | – | 338 | 47.2 |
